29 molecules from ChEMBL document CHEMBL3621046, “Discovery of a potent enoyl-acyl carrier protein reductase (FabI) inhibitor suitable for antistaphylococcal agent” (Bioorg Med Chem Lett, 2015) can be followed below.

SMILES strings stand for the structures. ≈ marks a conversion by molar mass, not a printed value. Bounds are passed on as bounds.

Assay [1] has as its target T1, Enoyl-[acyl-carrier-protein] reductase [NADPH] FabI (Staphylococcus aureus, UniProt Q6GI75).
T1 sequence (Q6GI75 whole entry): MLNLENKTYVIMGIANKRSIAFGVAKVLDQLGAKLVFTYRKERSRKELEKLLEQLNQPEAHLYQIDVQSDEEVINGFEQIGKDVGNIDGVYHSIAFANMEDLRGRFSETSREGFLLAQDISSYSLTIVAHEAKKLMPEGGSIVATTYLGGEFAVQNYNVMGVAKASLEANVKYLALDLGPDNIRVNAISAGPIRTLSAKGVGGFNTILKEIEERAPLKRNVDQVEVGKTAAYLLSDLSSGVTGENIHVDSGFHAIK
Put plainly: Inhibition of Staphylococcus aureus FabI assessed as reduction in inhibition of reduction of trans-2-octenoyl N-acetylcysteamine substrate by spectrophotometry.

Assay [2] concerns Staphylococcus aureus. Put plainly: Antibacterial activity against Staphylococcus aureus incubated for 18 hrs by agar dilution method. In kind it is functional. A general note: Agar dilution tests growth on a series of plates holding different concentrations.
Assay [3] relates to Staphylococcus aureus. Put plainly: Antibacterial activity against methicillin-resistant Staphylococcus aureus incubated for 18 hrs by agar dilution method. In kind it is functional. The essentials:
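Agar dilution. Strains were grown 18 h at 37 °C with shaking in Fleisch extract broth (beef extract 1%, peptone 1%, NaCl 0.3%, Na₂HPO₄ 0.2%, pH 7.4–7.5), then diluted 100-fold. Plates incubated 37 °C, 18 h. MIC is the lowest concentration preventing growth.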

As a reminder, the IC50 is the midpoint of a concentration-inhibition curve. What is called MIC is the smallest concentration in the dilution series that meets the test's criterion for growth inhibition. `Cc1ccc(Oc2coc(/C=C/c3ccoc3)cc2=O)c(C)c1`: the IC50 in assay [1] came out at 2.29 µM. In the assay with Staphylococcus aureus [2], this molecule yielded a minimal inhibitory concentration (MIC) of more than 20 µg/mL.
For the molecule `Cn1cc(Oc2c(Cl)cccc2Cl)c(=O)cc1COc1ccccc1`, the concentration for half-maximal inhibition (IC50) in assay [1] was found to be 0.72 µM. The minimum inhibitory concentration (MIC) in the assay on Staphylococcus aureus [2] and in the assay on Staphylococcus aureus [3] was 0.195 µg/mL (≈ 0.518 µM) throughout.
As to `O=c1cc(COc2ccccc2)n(C2CC2)cc1Oc1c(Cl)cccc1Cl`, the half-maximal inhibitory concentration (IC50) in assay [1] was found to be 6.43 µM. Also, the minimal inhibitory concentration (MIC) in the assay with Staphylococcus aureus [2] and against Staphylococcus aureus [3] was 3.12 µg/mL (≈ 7.77 µM) each time.
In the case of `O=c1cc(COc2ccccc2)[nH]cc1Oc1cccc([N+](=O)[O-])c1Cl`, the IC50 in assay [1] came to 11.7 µM. In addition, in the assay with Staphylococcus aureus [2], the minimum inhibitory concentration (MIC) was more than 20 µg/mL.
Regarding `Cn1cc(Oc2cccc([N+](=O)[O-])c2Cl)c(=O)cc1COc1ccccc1`, the IC50 in assay [1] was found to be 0.66 µM. Moreover, the results for the minimum inhibitory concentration (MIC) against Staphylococcus aureus [2] and in the assay on Staphylococcus aureus [3] were 0.781 µg/mL (≈ 2.02 µM) and 3.12 µg/mL (≈ 8.08 µM), respectively.
`O=c1cc(COc2ccccc2)n(C2CC2)cc1Oc1cccc([N+](=O)[O-])c1Cl`: in assay [1], the IC50 turned out to be 17.6 µM. Moreover, the minimal inhibitory concentration (MIC) against Staphylococcus aureus [2] was more than 20 µg/mL.
Taken in the same sequence, the figures for `COCc1cc(=O)c(Oc2ccc(Cl)cc2)co1` were 5.2 µM and 6.25 µg/mL (≈ 23.4 µM).
For `Cc1cc(Cl)ccc1Oc1coc(/C=C/c2ccccc2)cc1=O`, in assay [1], the IC50 came out at 4.88 µM. In addition, in the assay on Staphylococcus aureus [2], the MIC is more than 20 µg/mL.
Taken in the same sequence, the figures for `Cc1cc(Cl)ccc1Oc1coc(/C=C/c2ccoc2)cc1=O` were 2.45 µM and more than 20 µg/mL.
Turning to `Cc1cc(Cl)ccc1Oc1coc(/C=C/c2ccco2)cc1=O`, the IC50 in assay [1] was 3.89 µM. The molecule also displayed a minimum inhibitory concentration (MIC) in the assay with Staphylococcus aureus [2] of more than 20 µg/mL.
In the same order, the values of `Cc1cc(Cl)ccc1Oc1coc(/C=C/c2cccnc2)cc1=O` are 2.94 µM and more than 20 µg/mL.
Consider `Cc1cc(Cl)ccc1Oc1coc(/C=C/c2ccsc2)cc1=O`, for which the half-maximal inhibitory concentration (IC50) in assay [1] worked out at 3.12 µM. In the assay with Staphylococcus aureus [2], this molecule had an MIC of more than 20 µg/mL.
Taken in the same sequence, the figures for `Cc1cc(Cl)ccc1Oc1coc(/C=C/c2cccs2)cc1=O` were 4.57 µM and more than 20 µg/mL.
In the same order, the values of `Cc1cc(Cl)ccc1Oc1coc(/C=C/c2ccc[nH]2)cc1=O` are 5.82 µM and more than 20 µg/mL.
Taken in the same sequence, the figures for `CCC/C=C/c1cc(=O)c(Oc2ccc(Cl)cc2C)co1` were 6.44 µM and more than 20 µg/mL.
As to `Cc1cc(Cl)ccc1Oc1coc(/C=C/C(C)C)cc1=O`, the IC50 in assay [1] came to 5.78 µM. This molecule also returned an MIC against Staphylococcus aureus [2] of more than 20 µg/mL.
Taken in the same sequence, the figures for `O=c1cc(/C=C/c2ccccc2)occ1Oc1ccc(Cl)cc1Cl` were 4.53 µM and more than 20 µg/mL.
Take `O=c1cc(/C=C/c2ccoc2)occ1Oc1ccc(Cl)cc1Cl`: the IC50 in assay [1] came to 1.89 µM. The minimum inhibitory concentration (MIC) in the assay on Staphylococcus aureus [2] was more than 20 µg/mL.
In the same order, the values of `O=c1cc(/C=C/c2cccnc2)occ1Oc1ccc(Cl)cc1Cl` are 2.04 µM and more than 20 µg/mL.
Consider `Cc1ccc(Oc2coc(/C=C/c3ccccc3)cc2=O)c(C)c1`, for which, in assay [1], the IC50 was found to be 5.33 µM. Besides, the MIC against Staphylococcus aureus [2] is more than 20 µg/mL.
Taken in the same sequence, the figures for `Cc1ccc(Oc2coc(/C=C/c3cccnc3)cc2=O)c(C)c1` were 3.48 µM and more than 20 µg/mL.
In the same order, the values of `O=c1cc(/C=C/c2ccccc2)occ1Oc1cccc(Cl)c1Cl` are 6.73 µM and more than 20 µg/mL.
In the same order, the values of `O=c1cc(/C=C/c2ccoc2)occ1Oc1cccc(Cl)c1Cl` are 5.68 µM and more than 20 µg/mL.
For `O=c1cc(/C=C/c2cccnc2)occ1Oc1cccc(Cl)c1Cl`, the IC50 in assay [1] stood at 3.44 µM. The MIC in the assay with Staphylococcus aureus [2] was more than 20 µg/mL.
Taken in the same sequence, the figures for `O=c1cc(/C=C/c2ccccc2)occ1Oc1c(Cl)cccc1Cl` were 4.79 µM and more than 20 µg/mL.
Turning to `O=c1cc(/C=C/c2ccoc2)occ1Oc1c(Cl)cccc1Cl`, the IC50 in assay [1] was determined as 4.12 µM. In the assay on Staphylococcus aureus [2], this molecule came in with an MIC of more than 20 µg/mL.
In the case of `O=c1cc(/C=C/c2cccnc2)occ1Oc1c(Cl)cccc1Cl`, the IC50 in assay [1] is 3.74 µM. This molecule also registered an MIC in the assay on Staphylococcus aureus [2] of more than 20 µg/mL.
In the assay on Staphylococcus aureus [3], `CC(=O)NC[C@H]1CN(c2ccc(N3CCOCC3)c(F)c2)C(=O)O1` [LINEZOLID] registered an MIC of 0.781 µg/mL (≈ 2.32 µM).
In the assay with Staphylococcus aureus [2], `Oc1cc(Cl)ccc1Oc1ccc(Cl)cc1Cl` [TRICLOSAN] yielded a minimal inhibitory concentration (MIC) of 0.391 µg/mL (≈ 1.35 µM).
